Measurements reported in ChEMBL document CHEMBL2311383, “Discovery of piperazin-1-ylpyridazine-based potent and selective stearoyl-CoA desaturase-1 inhibitors for the treatment of obesity and metabolic syndrome” (J Med Chem, 2013).
Activity calls are given as the source filed them. The rule behind the calls is not given here.

What was measured:
Rattus norvegicus [1] = assay: In vivo inhibition of SCD1 in Lewis rat liver microsome at 15 mg/kg, ip administered qd for 2 days; type: functional; details: 48 h, route intraperitoneal
In short: (§1)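 Lewis rats fed high-carbohydrate diet for one week, fasted 4 h, then dosed orally (0.1–1 mg/kg in 0.2% Tween 20/1% CMC; n = 4), killed 4 h later; ip arm 15 mg/kg once daily for two days. Liver microsomes prepared, SCD1 activity measured by tritiated water release from [9,10-3H]stearoyl-CoA. Mean ± SD of at least four rats.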

[2] = Metabolic stability in rat liver microsome after 30 mins by LC/MS/MS analysis; type: ADME; details: liver microsomes, read-out: Stability
In short: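 Compound incubated 30 min with rat liver microsomes; percent parent remaining by LC/MS/MS.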

[3] = Protein binding in plasma (unknown origin); type: ADME, cell-free; details: read-out: PPB (converted)
[4] = Apparent permeability from apical to basolateral side in human Caco2 cells; type: ADME, cell-based; details: Caco-2
In short: (§2)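 Caco-2 monolayers; apparent permeability a-to-b and b-to-a reported in 10⁻⁶ cm/s.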

CYP2D6 = CYP2D6 (Homo sapiens, UniProt P10635); assay: Inhibition of CYP2D6 (unknown origin) at 10 uM; type: ADME
Chain of CYP2D6 (P10635 whole entry): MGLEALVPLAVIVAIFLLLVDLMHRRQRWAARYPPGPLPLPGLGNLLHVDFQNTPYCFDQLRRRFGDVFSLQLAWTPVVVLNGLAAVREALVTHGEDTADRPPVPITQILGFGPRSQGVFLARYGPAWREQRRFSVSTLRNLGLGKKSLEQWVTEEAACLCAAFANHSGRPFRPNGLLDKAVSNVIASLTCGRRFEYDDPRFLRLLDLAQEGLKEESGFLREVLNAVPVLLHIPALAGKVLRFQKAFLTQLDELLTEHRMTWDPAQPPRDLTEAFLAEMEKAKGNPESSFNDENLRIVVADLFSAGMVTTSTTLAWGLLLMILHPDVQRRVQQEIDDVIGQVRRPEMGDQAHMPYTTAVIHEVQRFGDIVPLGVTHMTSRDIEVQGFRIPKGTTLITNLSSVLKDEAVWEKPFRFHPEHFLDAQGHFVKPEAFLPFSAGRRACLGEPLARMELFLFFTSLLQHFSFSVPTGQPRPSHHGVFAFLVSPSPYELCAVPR

CYP2C19 = CYP2C19 (Homo sapiens, UniProt P33261); assay: Inhibition of CYP2C19 (unknown origin) at 10 uM; type: ADME
Chain of CYP2C19 (P33261 whole entry): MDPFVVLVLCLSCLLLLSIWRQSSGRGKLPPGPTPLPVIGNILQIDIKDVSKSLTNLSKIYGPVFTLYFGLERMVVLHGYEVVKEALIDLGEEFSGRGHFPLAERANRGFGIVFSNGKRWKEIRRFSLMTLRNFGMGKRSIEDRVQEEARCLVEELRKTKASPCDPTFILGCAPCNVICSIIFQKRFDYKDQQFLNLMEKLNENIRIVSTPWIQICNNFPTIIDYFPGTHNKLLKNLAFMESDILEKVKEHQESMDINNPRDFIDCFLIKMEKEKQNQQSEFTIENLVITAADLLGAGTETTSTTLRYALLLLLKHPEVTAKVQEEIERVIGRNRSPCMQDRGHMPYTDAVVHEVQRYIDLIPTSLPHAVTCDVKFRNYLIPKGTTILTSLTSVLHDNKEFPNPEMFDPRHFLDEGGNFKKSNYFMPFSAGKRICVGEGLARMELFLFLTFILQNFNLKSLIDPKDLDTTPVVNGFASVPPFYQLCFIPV

CYP2C9 = CYP2C9 (Homo sapiens, UniProt P11712); assay: Inhibition of CYP2C9 (unknown origin) at 10 uM; type: ADME
Chain of CYP2C9 (P11712 whole entry): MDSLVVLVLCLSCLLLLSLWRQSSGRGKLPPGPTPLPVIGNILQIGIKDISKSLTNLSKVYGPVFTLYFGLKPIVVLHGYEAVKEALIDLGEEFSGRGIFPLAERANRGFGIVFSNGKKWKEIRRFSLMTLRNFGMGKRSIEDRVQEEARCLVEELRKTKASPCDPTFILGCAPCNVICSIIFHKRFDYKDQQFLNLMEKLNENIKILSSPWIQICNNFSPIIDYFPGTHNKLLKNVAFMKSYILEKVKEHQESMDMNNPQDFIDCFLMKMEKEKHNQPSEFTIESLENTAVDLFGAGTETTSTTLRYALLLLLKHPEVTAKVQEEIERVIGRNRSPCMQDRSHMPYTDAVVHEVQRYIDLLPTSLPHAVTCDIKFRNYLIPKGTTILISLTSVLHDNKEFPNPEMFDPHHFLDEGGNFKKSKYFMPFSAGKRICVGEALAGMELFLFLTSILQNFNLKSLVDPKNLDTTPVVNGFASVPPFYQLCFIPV

CYP3A4 = CYP3A4 (Homo sapiens, UniProt P08684); assay: Inhibition of CYP3A4 (unknown origin) at 10 uM; type: ADME
Chain of CYP3A4 (P08684 whole entry): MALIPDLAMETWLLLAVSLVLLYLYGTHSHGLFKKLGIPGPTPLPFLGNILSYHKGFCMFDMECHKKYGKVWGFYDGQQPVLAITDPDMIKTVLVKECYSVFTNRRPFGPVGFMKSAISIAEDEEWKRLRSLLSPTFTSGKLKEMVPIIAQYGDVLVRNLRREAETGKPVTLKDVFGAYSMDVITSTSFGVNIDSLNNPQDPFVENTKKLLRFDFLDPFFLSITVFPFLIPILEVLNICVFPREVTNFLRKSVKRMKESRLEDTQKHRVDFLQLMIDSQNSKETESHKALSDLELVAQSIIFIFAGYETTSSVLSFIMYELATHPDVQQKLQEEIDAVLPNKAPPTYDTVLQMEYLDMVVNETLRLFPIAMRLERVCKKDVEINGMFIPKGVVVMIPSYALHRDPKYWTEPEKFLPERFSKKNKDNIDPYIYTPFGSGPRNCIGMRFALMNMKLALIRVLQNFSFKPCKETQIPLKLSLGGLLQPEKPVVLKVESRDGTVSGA

Acyl-CoA desaturase 1 = target: T1, Acyl-CoA desaturase 1 (Mus musculus, UniProt P13516); assay: Inhibition of SCD1 in ICR mouse liver microsome using [9,10 3H]- stearoyl-Coenzyme A substrate assessed as decreased production of tritiated water after 20 min by scintillation counting analysis
T1 sequence (P13516 whole entry): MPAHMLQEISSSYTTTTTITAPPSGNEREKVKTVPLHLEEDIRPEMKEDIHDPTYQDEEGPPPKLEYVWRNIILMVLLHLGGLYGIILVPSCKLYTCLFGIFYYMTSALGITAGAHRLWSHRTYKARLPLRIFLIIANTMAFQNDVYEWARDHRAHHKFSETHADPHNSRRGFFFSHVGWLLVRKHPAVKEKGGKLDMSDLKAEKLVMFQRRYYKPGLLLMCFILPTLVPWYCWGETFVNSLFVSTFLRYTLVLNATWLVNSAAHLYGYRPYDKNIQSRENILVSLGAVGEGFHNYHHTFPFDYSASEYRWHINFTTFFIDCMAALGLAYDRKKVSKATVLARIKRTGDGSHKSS

[5] = target: Acyl-CoA (8-3)-desaturase (Rattus norvegicus) (UniProt Q920R3); assay: Inhibition of delta5 desaturase in Sprague-Dawley rat liver microsome at 10 uM; type: microsomes
Chain of Acyl-CoA (8-3)-desaturase (Rattus norvegicus) (Q920R3 whole entry, looked up): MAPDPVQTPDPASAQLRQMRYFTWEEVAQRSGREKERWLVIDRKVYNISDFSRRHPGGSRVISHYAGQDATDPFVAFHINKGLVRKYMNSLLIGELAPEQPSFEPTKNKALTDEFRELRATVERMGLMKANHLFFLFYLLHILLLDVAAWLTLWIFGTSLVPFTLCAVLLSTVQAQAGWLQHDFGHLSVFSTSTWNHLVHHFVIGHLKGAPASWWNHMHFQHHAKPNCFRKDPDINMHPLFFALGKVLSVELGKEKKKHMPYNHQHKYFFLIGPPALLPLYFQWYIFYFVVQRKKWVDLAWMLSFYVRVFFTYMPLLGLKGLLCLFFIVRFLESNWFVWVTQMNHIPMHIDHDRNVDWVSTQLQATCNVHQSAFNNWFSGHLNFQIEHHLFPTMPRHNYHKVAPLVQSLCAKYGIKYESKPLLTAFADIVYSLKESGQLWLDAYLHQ

[6] = Apparent permeability from basolateral to apical side in human Caco2 cells; type: ADME, cell-based; details: Caco-2; in short: as §2
Stearoyl-CoA desaturase = target: T2, Stearoyl-CoA desaturase (Homo sapiens, UniProt O00767); assay: Inhibition of SCD1 in human HepG2 cells using [14C]-stearate substrate assessed as decreased production of [14C]-oleic acid after 24 hrs; type: cell-based
T2 sequence (O00767 whole entry): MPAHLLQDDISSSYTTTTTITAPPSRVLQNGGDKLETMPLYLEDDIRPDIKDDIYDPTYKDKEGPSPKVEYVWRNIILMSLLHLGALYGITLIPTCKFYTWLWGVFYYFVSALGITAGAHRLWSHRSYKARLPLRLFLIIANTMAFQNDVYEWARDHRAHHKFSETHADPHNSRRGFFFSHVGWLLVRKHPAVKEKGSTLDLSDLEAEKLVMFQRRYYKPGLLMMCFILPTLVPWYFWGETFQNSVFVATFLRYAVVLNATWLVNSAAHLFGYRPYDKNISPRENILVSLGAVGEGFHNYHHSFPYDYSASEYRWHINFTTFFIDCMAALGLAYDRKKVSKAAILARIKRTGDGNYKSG

[7] = target: Acyl-CoA 6-desaturase (Rattus norvegicus) (UniProt Q9Z122); assay: Inhibition of delta6 desaturase in Sprague-Dawley rat liver microsome using cis,cis-9,12-octadecadienoic acid substrate at 10 uM
Chain of Acyl-CoA 6-desaturase (Rattus norvegicus) (Q9Z122 whole entry, looked up): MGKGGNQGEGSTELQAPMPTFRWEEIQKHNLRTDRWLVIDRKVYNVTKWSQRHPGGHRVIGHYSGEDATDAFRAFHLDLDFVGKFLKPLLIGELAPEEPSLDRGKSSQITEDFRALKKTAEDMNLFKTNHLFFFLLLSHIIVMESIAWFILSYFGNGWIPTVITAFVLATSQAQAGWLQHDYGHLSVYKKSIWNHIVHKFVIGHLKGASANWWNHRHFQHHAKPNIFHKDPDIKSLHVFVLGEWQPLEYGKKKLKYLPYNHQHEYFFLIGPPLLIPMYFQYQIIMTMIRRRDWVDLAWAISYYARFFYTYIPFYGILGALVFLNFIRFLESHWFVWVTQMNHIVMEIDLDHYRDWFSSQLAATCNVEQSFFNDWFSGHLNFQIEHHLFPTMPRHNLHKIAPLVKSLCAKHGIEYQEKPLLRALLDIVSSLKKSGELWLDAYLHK

Rattus norvegicus [8] = assay: In vivo inhibition of SCD1 in Zucker-Fatty rat assessed as reduction of C18 plasma desaturation index at 1 mg/kg, po bid administered for 15 weeks; type: functional; details: 2520 h
In short: (§3)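 Plasma from Zucker fatty rats after 15 weeks oral 1 mg/kg twice daily. Lipids extracted by modified Folch, classes separated by TLC, hydrolyzed, derivatized and analyzed by GC against an internal standard. Desaturation index is the […] ratio for C16 and C18; n = 12, mean ± SEM.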

Rattus norvegicus [9] = assay: In vivo inhibition of SCD1 in Zucker-Fatty rat assessed as reduction of C16 plasma desaturation index at 1 mg/kg, po bid administered for 15 weeks; type: functional; details: 2520 h; in short: as §3
Rattus norvegicus [10] = assay: Antiobesity activity in Zucker-Fatty rat assessed as reduction in bone mineral content at 1 mg/kg, po bid administered for 15 weeks; type: functional, organism-based; design: dose 1 mg/kg
In short: (§4)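 Male Zucker fa/fa rats, 20 weeks old, chow ad libitum, 24 per group. Dosed orally twice daily (10 a.m., 4 p.m.) at 1 mg/kg for 15 weeks, suspended in 1% CMC/0.1% Tween 20/10% propylene glycol/water; vehicle controls. Body weight taken daily, change from day 0 over 12 weeks. At end: epididymal, retroperitoneal and mesenteric fat pads weighed; DEXA of carcass BMC, lean and fat mass; fat % = FM/(BMC+LM+FM); n = 12, mean ± SEM.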

Rattus norvegicus [11] = assay: Antiobesity activity in Zucker-Fatty rat assessed as reduction in lean mass at 1 mg/kg, po bid administered for 15 weeks; type: functional, organism-based; design: dose 1 mg/kg; in short: as §4
Rattus norvegicus [12] = assay: Antiobesity activity in Zucker-Fatty rat assessed as reduction in fat mass at 1 mg/kg, po bid administered for 15 weeks; type: functional; design: scale not given: the % may be the effect or the level left; in short: as §4
Rattus norvegicus [13] = assay: Antiobesity activity in Zucker-Fatty rat assessed as reduction in body fat percentage at 1 mg/kg, po bid administered for 15 weeks relative to vehicle-treated control; type: functional; design: scale not given: the % may be the effect or the level left; in short: as §4
Rattus norvegicus [14] = assay: Antiobesity activity in Zucker-Fatty rat assessed as reduction in combined visceral fat weight at 1 mg/kg, po bid administered for 15 weeks relative to vehicle-treated control; type: functional; design: scale not given: the % may be the effect or the level left; in short: as §4
Rattus norvegicus [15] = assay: Antiobesity activity in Zucker-Fatty rat assessed as reduction in total body weight at 1 mg/kg, po bid administered upto 12 weeks relative to vehicle-treated control; type: functional; design: scale not given: the % may be the effect or the level left; in short: as §4
[16] = Clearance in Lewis rat at 1 mg/kg, iv; type: ADME, organism-based; design: dose 1 mg/kg, route intravenous; details: in vivo
In short: (§5)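 Lewis rats, IV 3 mg/kg and PO 10 mg/kg unless otherwise stated (some at PO 5 mg/kg, IV 1 mg/kg, or IV 1/PO 2 mg/kg). At least two rats IV, three rats PO, averaged. Plasma t1/2 (h), AUC 0–∞ (μM·h), Vss (L/kg), clearance ((L/h)/kg), Cmax (μM), Tmax (h), oral bioavailability (%).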

[17] = Volume of distribution at steady state in Lewis rat at 1 mg/kg, iv; type: ADME, organism-based; design: dose 1 mg/kg, route intravenous; details: in vivo, read-out: Vdss; in short: as §5
[18] = Half life in Lewis rat at 1 mg/kg, iv; type: ADME, organism-based; design: dose 1 mg/kg, route intravenous; details: in vivo; in short: as §5
[19] = Oral bioavailability in Lewis rat at 10 mg/kg; type: ADME, organism-based; details: in vivo; in short: as §5
[20] = Cmax in Lewis rat at 10 mg/kg, po; type: ADME, organism-based; design: dose 10 mg/kg, route oral; details: in vivo; in short: as §5
[21] = Tmax in Lewis rat at 10 mg/kg, po; type: ADME, organism-based; design: dose 10 mg/kg, route oral; details: in vivo; in short: as §5
Rattus norvegicus [22] = assay: In vivo inhibition of SCD1 in po dosed Lewis rat liver microsome after 4 hrs; type: functional; in short: as §1
Rattus norvegicus [23] = assay: In vivo inhibition of SCD1 in po dosed Lewis rat liver microsome at 0.1 to 1 mg/kg after 4 hrs; type: functional, organism-based; in short: as §1
[24] = Clearance in Lewis rat at 3 mg/kg, iv; type: ADME, organism-based; design: dose 3 mg/kg, route intravenous; details: in vivo; in short: as §5
[25] = Volume of distribution at steady state in Lewis rat at 3 mg/kg, iv; type: ADME, organism-based; design: dose 3 mg/kg, route intravenous; details: in vivo, read-out: Vdss; in short: as §5
[26] = Half life in Lewis rat at 3 mg/kg, iv; type: ADME, organism-based; design: dose 3 mg/kg, route intravenous; details: in vivo; in short: as §5

remaining at 0.5 h [2] [%]	Papp A→B [4] [×10⁻⁶ cm/s]	IC50 (Acyl-CoA desaturase 1) [nM]	inhibition [5]	Papp B→A [6] [×10⁻⁶ cm/s]	inhibition [7]	bioavailability [19] [%]	Cmax [20] [nM]	Tmax [21] [h]	Compound	inhibition in vivo at 15 mg/kg (Rattus norvegicus [1]) [%]	further results
57	25	26							CC(C)CCNC(=O)c1ccc(N2CCN(C(=O)c3ccccc3C(F)(F)F)CC2)nn1	40	fraction unbound [3]: 0.22; inhibition at 10 µM (CYP2D6): < 50%; inhibition at 10 µM (CYP2C19): < 50%; inhibition at 10 µM (CYP2C9): < 50%; inhibition at 10 µM (CYP3A4): < 50%
36	21	72	inactive	21	inactive				Cc1cc(C(=O)N2CCN(c3ccc(C(=O)NCCC4CC4)nn3)CC2)c(C(F)(F)F)o1	< 30	IC50 (Stearoyl-CoA desaturase): 62 nM
74	30	14	inactive	30	inactive	49	900	3.3	O=C(NCCC1CC1)c1ccc(N2CCN(C(=O)c3cc(F)ccc3C(F)(F)F)CC2)nn1	> 60	inhibition in vivo at 1 mg/kg (Rattus norvegicus [8]): 61%; inhibition in vivo at 1 mg/kg (Rattus norvegicus [9]): 73%; Activity (Rattus norvegicus [10]): inactive; Activity (Rattus norvegicus [11]): inactive; Activity (Rattus norvegicus [12]): 20%; Activity (Rattus norvegicus [13]): 9%; Activity (Rattus norvegicus [14]): 24%; Activity (Rattus norvegicus [15]): 36%; clearance [16]: 21.7 mL/min/kg; Vd [17]: 2.7 L/kg; half-life [18]: 1.6 h; ED50 (Rattus norvegicus [22]): 0.8 mg/kg; inhibition (Rattus norvegicus [23]): Dose-dependent effect
63	22	42	inactive	23	inactive	42	1900	3.3	O=C(CNC(=O)c1ccc(N2CCN(C(=O)c3ccccc3C(F)(F)F)CC2)nn1)c1ccccc1	> 60	clearance [24]: 4.67 mL/min/kg; Vd [25]: 0.7 L/kg; half-life [26]: 1.8 h
